According to ChEMBL document CHEMBL1122584 (1984):
Peptide text beside a SMILES is read from it.

Key:
Rattus norvegicus [1] = organism: Rattus norvegicus; assay: (§1) Compound was evaluated for its glycogenolytic activity in normal male rats and the plasma glucose level was determined at 1 ug/100 g of body weight; format: functional, organism-based
Outline: (§2)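 Groups of five, anesthetized with sodium pentobarbital (6–7 mg/100 g), given peptide in saline s.c. (0.5 mL) 30 min later. Jugular blood was drawn at 15 min into EDTA, and plasma glucose was measured by glucose oxidase. Mean ± SD, n = 5.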

Rattus norvegicus [2] = organism: Rattus norvegicus; assay: Compound was evaluated for its glycogenolytic activity in normal male rats and the plasma glucose level was determined at 2 ug/100 g of body weight; format: functional, organism-based; outline: as §2
Rattus norvegicus [3] = organism: Rattus norvegicus; assay: Potency of glycogenolytic activity was reported by four point assay; format: functional
Rattus norvegicus [4] = organism: Rattus norvegicus; assay: Compound was evaluated for its glycogenolytic activity in normal male rats and the plasma glucose level was determined at 12 ug/100 g of body weight; format: functional, organism-based
Outline: as §2, with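 “Male Charles River CD rats (175–350 g), fed and kept at 24 ± 2 °C under a 0500–1900 h light cycle for at least 1 week. Groups” for “Groups”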

Rattus norvegicus [5] = organism: Rattus norvegicus; assay: Compound was evaluated for its glycogenolytic activity in normal male rats and the plasma glucose level was determined at 6 ug/100 g of body weight; format: functional, organism-based
Outline: as §2, with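 “Male Charles River CD rats (175–350 g), fed and kept at 24 ± 2 °C under a 0500–1900 h light cycle for at least 1 week. Groups” for “Groups”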

Rattus norvegicus [6] = organism: Rattus norvegicus; assay: potency of glycogenolytic activity was reported by four point assay.; format: functional, organism-based
Rattus norvegicus [7] = organism: Rattus norvegicus; assay: as §1; format: functional, organism-based; remark: listed apart in the source
Outline: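 Male Charles River CD rats (175–350 g), fed, anesthetized with sodium pentobarbital (6–7 mg/100 g), dosed subcutaneously 30 min later with peptide in saline (0.5 mL, gelatin-coated syringes), groups of five. Jugular blood drawn exactly 15 min post-injection into EDTA, and plasma glucose measured by glucose oxidase. Values are mean ± SD, n = 5.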

Rattus norvegicus [8] = organism: Rattus norvegicus; assay: Compound was evaluated for its glycogenolytic activity in normal male rats and the plasma glucose level was determined at 0.5 ug/100 g of body weight; format: functional, organism-based
Rattus norvegicus [9] = organism: Rattus norvegicus; assay: Compound was evaluated for its glycogenolytic activity in normal male rats and the plasma glucose level was determined at 4 ug/100 g of body weight; format: functional, organism-based
Outline: as §2, with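 “Male Charles River CD rats (175–350 g), fed and kept at 24 ± 2 °C under a 0500–1900 h light cycle for at least 1 week. Groups” for “Groups”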

Compound | Plasma glucose (Rattus norvegicus [1]) [mg 100ml-1] | Plasma glucose (Rattus norvegicus [2]) [mg 100ml-1] | Potency (Rattus norvegicus [3]) [%] | Plasma glucose (Rattus norvegicus [4]) [mg 100ml-1] | Plasma glucose (Rattus norvegicus [5]) [mg 100ml-1] | Potency (Rattus norvegicus [6]) [%] | Plasma glucose (Rattus norvegicus [7]) | Plasma glucose (Rattus norvegicus [8]) | Plasma glucose (Rattus norvegicus [9]) [mg 100ml-1]
CSCC[C@H](NC(=O)[C@H](CC(C)C)NC(=O)[C@H](Cc1c[nH]c2ccccc12)NC(=O)[C@H](CCC(N)=O)NC(=O)[C@@H](NC(=O)[C@H](Cc1ccccc1)NC(=O)[C@H](CC(=O)O)NC(=O)[C@H](CCC(N)=O)NC(=O)[C@H](C)NC(=O)[C@H](CCCN=C(N)N)NC(=O)[C@H](CCCN=C(N)N)NC(=O)[C@H](CO)NC(=O)[C@H](CC(=O)O)NC(=O)[C@H](CC(C)C)NC(=O)[C@H](Cc1ccc(O)cc1)NC(=O)[C@H](CCCN=C(N)N)NC(=O)[C@H](CO)NC(=O)[C@H](Cc1ccc(O)cc1)NC(=O)[C@H](CC(=O)O)NC(=O)[C@H](CO)NC(=O)[C@@H](NC(=O)[C@H](Cc1ccccc1)NC(=O)[C@@H](NC(=O)CNC(=O)[C@H](CCC(N)=O)NC(=O)[C@H](CO)NC(=O)[C@@H](N)Cc1ccccc1)[C@@H](C)O)[C@@H](C)O)C(C)C)C(=O)N[C@@H](CC(N)=O)C(=O)N[C@H](C(=O)O)[C@@H](C)O (H-FSQGTFTSDYSRYLDSRRAQDFVQWLMNT-OH) | 161 | 183 | 31 | – | – | – | – | – | –
CSCC[C@H](NC(=O)[C@H](CC(C)C)NC(=O)[C@H](Cc1c[nH]c2ccccc12)NC(=O)[C@H](CCC(N)=O)NC(=O)[C@@H](NC(=O)[C@H](Cc1ccccc1)NC(=O)[C@H](CC(=O)O)NC(=O)[C@H](CCC(N)=O)NC(=O)[C@H](C)NC(=O)[C@H](CCCN=C(N)N)NC(=O)[C@H](CCCN=C(N)N)NC(=O)[C@H](CO)NC(=O)[C@H](CC(=O)O)NC(=O)[C@H](CC(C)C)NC(=O)[C@H](Cc1ccc(O)cc1)NC(=O)[C@H](CCCN=C(N)N)NC(=O)[C@H](CO)NC(=O)[C@H](Cc1ccc(O)cc1)NC(=O)[C@H](CC(=O)O)NC(=O)[C@H](CO)NC(=O)[C@@H](NC(=O)[C@H](Cc1ccccc1)NC(=O)[C@@H](NC(=O)CNC(=O)[C@H](CCC(N)=O)NC(=O)[C@@H](N)CO)[C@@H](C)O)[C@@H](C)O)C(C)C)C(=O)N[C@@H](CC(N)=O)C(=O)N[C@H](C(=O)O)[C@@H](C)O (H-SQGTFTSDYSRYLDSRRAQDFVQWLMNT-OH) | – | – | 4 | 186 | 165 | – | – | – | –
CSCC[C@H](NC(=O)[C@H](CC(C)C)NC(=O)[C@H](Cc1c[nH]c2ccccc12)NC(=O)[C@H](CCC(N)=O)NC(=O)[C@@H](NC(=O)[C@H](Cc1ccccc1)NC(=O)[C@H](CC(=O)O)NC(=O)[C@H](CCC(N)=O)NC(=O)[C@H](C)NC(=O)[C@H](CCCN=C(N)N)NC(=O)[C@H](CCCN=C(N)N)NC(=O)[C@H](CO)NC(=O)[C@H](CC(=O)O)NC(=O)[C@H](CC(C)C)NC(=O)[C@H](Cc1ccc(O)cc1)NC(=O)[C@H](CCCN=C(N)N)NC(=O)[C@H](CO)NC(=O)[C@H](Cc1ccc(O)cc1)NC(=O)[C@H](CC(=O)O)NC(=O)[C@H](CO)NC(=O)[C@@H](NC(=O)[C@H](Cc1ccccc1)NC(=O)[C@@H](NC(=O)[C@@H](C)NC(=O)[C@H](CCC(N)=O)NC(=O)[C@H](CO)NC(=O)[C@@H](N)Cc1c[nH]cn1)[C@@H](C)O)[C@@H](C)O)C(C)C)C(=O)N[C@@H](CC(N)=O)C(=O)N[C@H](C(=O)O)[C@@H](C)O | 174 | 198 | 44 | – | – | – | – | – | –
GLUCAGON | – | – | 100 | – | – | 100 | 213 mg 100ml-1 [middle of 5 runs] | 186 mg 100ml-1 [middle of 4 runs] | –
CSCC[C@H](NC(=O)[C@H](CC(C)C)NC(=O)[C@H](Cc1c[nH]c2ccccc12)NC(=O)[C@H](CCC(N)=O)NC(=O)[C@@H](NC(=O)[C@H](Cc1ccccc1)NC(=O)[C@H](CC(=O)O)NC(=O)[C@H](CCC(N)=O)NC(=O)[C@H](C)NC(=O)[C@H](CCCN=C(N)N)NC(=O)[C@H](CCCN=C(N)N)NC(=O)[C@H](CO)NC(=O)[C@H](CC(=O)O)NC(=O)[C@H](CC(C)C)NC(=O)[C@H](Cc1ccc(O)cc1)NC(=O)[C@H](CCCN=C(N)N)NC(=O)[C@H](CO)NC(=O)[C@H](Cc1ccc(O)cc1)NC(=O)[C@H](CC(=O)O)NC(=O)[C@H](CO)NC(=O)[C@@H](NC(=O)[C@H](Cc1ccccc1)NC(=O)[C@@H](NC(=O)[C@@H](C)NC(=O)[C@H](CCC(N)=O)NC(=O)[C@H](CO)NC(=O)[C@H](N)Cc1ccc(Cl)cc1)[C@@H](C)O)[C@@H](C)O)C(C)C)C(=O)N[C@@H](CC(N)=O)C(=O)N[C@H](C(=O)O)[C@@H](C)O | – | 158 | 9 | – | – | – | – | – | 176
